Source: PubChem BioAssay
Records with an inconclusive call do not appear. Calls of active or inactive are those of the source.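 How the source made its calls, unless noted: active means cell viability at or below a set limit in both duplicate runs, the limit being the all-compound median minus 4 SD (cut at about 23% in these data, passing the limit was not always enough); inconclusive means no clear call, values can overlap the other calls; inactive means the rest.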

Tests used:
[1] = OD615 S. cerevisiae growth inhibition, permissive medium, pilot counter-assay, permissive growth control for S. cerevisiae lifespan shortening project (AID 705;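 active means growth inhibition above 25% in both replicates, a cutoff set 3 SD above the mean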); conditions: OD615, 24 h, at 10 µM, stronger effect = higher value
Outline: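 Test system: Saccharomyces cerevisiae strain carrying genetically modified DeaD replicative-lifespan system; buffer or medium: SC raffinose/galactose permissive medium; dosing: one dose 10 µM, DMSO 0.25% final; times: 24 h exposure, 30 °C; measured by: OD at 615 nm; read-out basis: growth inhibition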

[2] = Restrictive medium S. cerevisiae growth inhibition, OD615, pilot screen of yeast lifespan reduction project, restrictive growth control (AID 706;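 active means growth inhibition above a set limit, 3 SD over mean compound inhibition, in both replicates, cut at about 43% in these data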;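 further: modified DeaD lifespan yeast strain shifted to restrictive glucose medium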); conditions: OD615, 48 h, at 10 µM, stronger effect = higher value
Outline: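 material = engineered S. cerevisiae DeaD strain | buffer or medium = glucose-based CSMM-D restrictive medium | dosing = one concentration, 10 µM final, 0.25% DMSO | schedule = 4 h pre-growth plus 48 h compound exposure, 30 °C | detection = OD615 absorbance reading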

[3] = viability gain of MRP-1-high H69AR cells under doxorubicin, pilot screen, MRP-1 activator project, CellTiter-Glo, duplicate (AID 807;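 active means viability increase at or above a cutoff of the median across tested compounds plus 3 SD, cut at about 8.5% in these data, passing the limit was not always enough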;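 further: compound pretreatment 18-22 h then 72 h combined with doxorubicin; 0% = doxorubicin alone and 100% = vehicle without doxorubicin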); conditions: H69AR viability with doxorubicin, CellTiter-Glo luminescence; at 10 µM; stronger effect = higher value
[4] = growth suppression of beta-catenin knockout HCT116, pilot screen, human colon tumor cells (AID 823); conditions: CellTiter-Glo, 60 h, at 10 µM, stronger effect = lower value;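 further: 0% = wells killed by 20 µM Hyamine and 100% = untreated DMSO cell wells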
[5] = growth suppression of PTEN-deleted HCT116, pilot screen, cell-based, HCT116 clonal line, CellTiter-Glo (AID 824;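 active means viability at or below 27.92% in each of two runs, the all-compound median minus 4 SD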;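 further: 0% = 20 µM Hyamine control and 100% = vehicle cell control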); conditions: 60 h, at 10 µM, stronger effect = lower value
[6] = inhibitors of the yeast RAM network, pilot screen, dse1pr::URA3 reporter, 5-FOA selection (AID 869;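 active means inhibition over a set limit, the all-compound mean plus 3 SD, in both replicate runs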;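 further: 0% = DMSO wells with no growth and 100% = 10 µM 1-NA-PP1 with full growth; RAM network block rescues cells from 5-FOA so hits raise OD615 growth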); conditions: S. cerevisiae dse1pr::URA3 5-FOA growth, OD615, 2 d; at 10 µM; stronger effect = higher value; strain carries analog-sensitive mutant Cbk1 kinase
[7] = RAM signaling pathway blockade in yeast – S. cerevisiae, Pdr1DBD-CYC8 efflux-inhibited sensitized strain, primary screen (AID 1298;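 active means RAM network inhibition above 8.4% in each of two replicates, 3 SD over the compound average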;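 further: 0% = DMSO untreated cells without growth and 100% = 10 µM 1-NA-PP1 full growth; higher means more yeast growth rescued from 5-FOA killing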); conditions: S. cerevisiae cbk1-as DSE1-URA3 strain, 5-FOA growth OD615, 2 d; at 50 µM; stronger effect = higher value

O=C(CC12CC3CC(CC(C3)C1)C2)NCO
inactive: growth inhibition [1] 4.32% | growth inhibition [2] 5.98% | viability increase [3] 0.63% | viability [4] 100% | viability [5] 104% | inhibition [6] 1.92% | RAM network inhibition [7] -1.39%

CCCCN(C)c1nc(-c2ccco2)c2c(c1C#N)CC(C)(C)OC2
inactive: growth inhibition [1] -9.48% | growth inhibition [2] 0.09% | viability increase [3] -4.56% | viability [4] 96.3% | viability [5] 98.3% | inhibition [6] 1.63% | RAM network inhibition [7] -0.79%

CC(C)Cc1ccc(C#N)c(SCC(N)=O)n1
inactive: growth inhibition [1] -8.16% | growth inhibition [2] -9.82% | viability increase [3] -2.54% | viability [4] 97.2% | viability [5] 92.1% | inhibition [6] 2.18% | RAM network inhibition [7] 3.19%

CCOC(=O)N1CCC(N2Cc3cccc(C(=O)NCc4ccccn4)c3C2=O)CC1
inactive: growth inhibition [1] -4.83% | growth inhibition [2] 8.18% | viability increase [3] -5.24% | viability [4] 99.8% | viability [5] 102% | inhibition [6] 2.19% | RAM network inhibition [7] -1.14%

COc1ccc(NC(=O)Nc2nnc(N3CCC(C)CC3)s2)cc1OC
inactive: growth inhibition [1] -8.13% | growth inhibition [2] -23% | viability increase [3] -4.49% | viability [4] 107% | viability [5] 98.1% | inhibition [6] 1.59% | RAM network inhibition [7] 1.42%

c1ccc(OCc2nnc3sc(C4COc5ccccc5O4)nn23)cc1 (configuration not stated)
inactive: growth inhibition [1] 4.23% | growth inhibition [2] 5.81% | viability increase [3] -1.91% | viability [4] 99.4% | viability [5] 90% | inhibition [6] 2.56% | RAM network inhibition [7] 5.98%

COc1ccc(-c2nn(-c3ccccc3)cc2C(=O)O)cc1
inactive: growth inhibition [1] -8.52% | growth inhibition [2] 1.15% | viability increase [3] -3.69% | viability [4] 105% | viability [5] 97% | inhibition [6] 3.71% | RAM network inhibition [7] 11.1%

[O-]/[N+](=C\c1ccncc1)c1ccc(Br)cc1
inactive: growth inhibition [1] -15% | growth inhibition [2] -19.9% | viability increase [3] -4.14% | viability [4] 83.7% | viability [5] 87.9% | inhibition [6] 2.81% | RAM network inhibition [7] 6.02%

COC(=O)c1nc2n(n1)C(c1cccc(Cl)c1)C1=C(CCCC1=O)N2 (configuration not stated)
inactive: growth inhibition [1] -4.09% | growth inhibition [2] 7.08% | viability increase [3] -2.99% | viability [4] 98.1% | viability [5] 95.3% | inhibition [6] 0.155% | RAM network inhibition [7] 1.89%

Cn1c(NC(=O)c2cccc(C(F)(F)F)c2)cc(=O)n(C)c1=O
inactive: growth inhibition [1] -16% | growth inhibition [2] -5.14% | viability increase [3] -2.74% | viability [4] 98.8% | viability [5] 94.5% | inhibition [6] 0.925% | RAM network inhibition [7] 1.89%

O=C1CNC(=O)/C1=C\N1CCN(C(c2ccccc2)c2ccccc2)CC1
inactive: growth inhibition [1] 5.72% | growth inhibition [2] 9.98% | viability increase [3] -2.16% | viability [4] 99.2% | viability [5] 101% | inhibition [6] 2.48% | RAM network inhibition [7] 1.6%

CCOCCn1c(CN2CCC(C)CC2)nc2c1c(=O)n(C)c(=O)n2C
inactive: growth inhibition [1] 7.15% | growth inhibition [2] -2.44% | viability increase [3] -1.22% | viability [4] 91.8% | viability [5] 91.5% | inhibition [6] 0.02% | RAM network inhibition [7] -0.56%

COc1ccc(C2NC(=O)c3n[nH]c(C)c32)c(OC)c1 (configuration not stated)
inactive: growth inhibition [1] -1.65% | growth inhibition [2] 7.6% | viability increase [3] -0.95% | viability [4] 102% | viability [5] 103% | inhibition [6] 2.85% | RAM network inhibition [7] 3.42%

CCOC(=O)C1CCN(CC(O)COc2ccc(C(C)=O)cc2)CC1 (configuration not stated)
inactive: growth inhibition [1] -1.86% | growth inhibition [2] -5.14% | viability increase [3] -0.88% | viability [4] 97.6% | viability [5] 91.6% | inhibition [6] 0.87% | RAM network inhibition [7] 2.51%

Cn1c(NC(=O)CCC2CCCCC2)cc(=O)n(C)c1=O
inactive: growth inhibition [1] -1.97% | growth inhibition [2] -10.8% | viability increase [3] 2.29% | viability [4] 92.9% | viability [5] 83.6% | inhibition [6] 0.52% | RAM network inhibition [7] -1.2%

O=C(c1cc2c(ccc3ccccc32)oc1=O)N1CCN(CCO)CC1
inactive: growth inhibition [1] -9.81% | growth inhibition [2] -3.65% | viability increase [3] -2.23% | viability [4] 88.8% | viability [5] 93.7% | inhibition [6] 3.29% | RAM network inhibition [7] -1.69%

CCOC(=O)CC1=C(C#N)C(c2cccnc2)C(C(=O)OCC)=C(N)O1 (configuration not stated)
inactive: growth inhibition [1] -0.965% | growth inhibition [2] -12.4% | viability increase [3] -3.12% | viability [4] 104% | viability [5] 99.6% | inhibition [6] 1.98% | RAM network inhibition [7] 8.18%

O=C(O)CCc1nnc2n(Cc3ccc(F)cc3)c(=O)c3ccccc3n12
inactive: growth inhibition [1] -4.64% | growth inhibition [2] 5.36% | viability increase [3] -0.62% | viability [4] 99.2% | viability [5] 90.8% | inhibition [6] 1.04% | RAM network inhibition [7] 1.56%

COc1ccc(C(=O)Nc2ccccc2C(=O)NCCCn2ccnc2)cc1
inactive: growth inhibition [1] -1.82% | growth inhibition [2] -2.64% | viability increase [3] -0.82% | viability [4] 95.1% | viability [5] 92.9% | inhibition [6] 0.715% | RAM network inhibition [7] 2.86%

CCOC(=O)N1CCN(c2ncnc3nc[nH]c23)CC1
inactive: growth inhibition [1] -8.7% | growth inhibition [2] -10.1% | viability increase [3] -1.85% | viability [4] 109% | viability [5] 106% | inhibition [6] 0.595% | RAM network inhibition [7] 4.23%

Cc1nc2sc(C(c3ccc(Cl)cc3)N3CCN(CCO)CC3)c(O)n2n1 (configuration not stated)
inactive: growth inhibition [1] 7.67% | growth inhibition [2] 4.92% | viability increase [3] -2.42% | viability [4] 97% | viability [5] 90.2% | inhibition [6] 1.82% | RAM network inhibition [7] 1.58%

CC1CN(S(=O)(=O)c2ccc(C(=O)Nc3sc4c(c3C(N)=O)CCN(C)C4)cc2)CC(C)O1 (configuration not stated)
inactive: growth inhibition [1] -6.76% | growth inhibition [2] -7.93% | viability increase [3] -0.69% | viability [4] 91.9% | viability [5] 97.7% | inhibition [6] 1.35% | RAM network inhibition [7] 5.2%

Cc1nc2ccccn2c1/C(O)=C1\C(=O)C(=O)N(CCCN(C)C)C1c1ccc(Cl)cc1 (configuration not stated)
inactive: growth inhibition [1] -12.2% | growth inhibition [2] -4.13% | viability increase [3] -1.34% | viability [4] 109% | viability [5] 95.9% | inhibition [6] 0.18% | RAM network inhibition [7] -1.78%

Cc1cccc(N2CCN(C(=O)C3CCN(S(=O)(=O)c4cccc5cccnc45)CC3)CC2C)c1 (configuration not stated)
inactive: growth inhibition [1] -1.53% | growth inhibition [2] -4.12% | viability increase [3] -1.38% | viability [4] 69.9% | viability [5] 67.1% | inhibition [6] 2.65% | RAM network inhibition [7] 1.04%

CCOCCn1c(SCc2ccccc2)nc2c1c(=O)[nH]c(=O)n2C
inactive: growth inhibition [1] -16.6% | growth inhibition [2] -27.6% | viability increase [3] -1.41% | viability [4] 104% | viability [5] 96.7% | inhibition [6] 0.205% | RAM network inhibition [7] 7.51%

Cc1sc2nc(SCC(=O)N3CCCC3)[nH]c(=O)c2c1C
inactive: growth inhibition [1] -0.89% | growth inhibition [2] -6.9% | viability increase [3] -1.34% | viability [4] 104% | viability [5] 98% | inhibition [6] 0.26% | RAM network inhibition [7] 1.77%

CCOC(=O)C1CCN(C(=O)c2ccc(Cl)c(NC3=NC4CS(=O)(=O)CC4S3)c2)CC1 (configuration not stated)
inactive: growth inhibition [1] -13.6% | growth inhibition [2] -14.5% | viability increase [3] -0.09% | viability [4] 107% | viability [5] 89.4% | inhibition [6] 1.65% | RAM network inhibition [7] -0.37%

CCc1ccc(N(CC(=O)NC2CCCCC2)S(=O)(=O)c2c(C)noc2C)cc1
inactive: growth inhibition [1] -9.43% | growth inhibition [2] -2.85% | viability increase [3] -1.23% | viability [4] 92.2% | viability [5] 92.3% | inhibition [6] 2.05% | RAM network inhibition [7] 4.91%

COc1cccc(N2CCN(c3ncnc4c3cnn4-c3ccc(C)cc3C)CC2)c1
inactive: growth inhibition [1] 4.2% | growth inhibition [2] 3.35% | viability increase [3] -8.59% | inhibition [6] 1.66% | RAM network inhibition [7] 8.39%
active: viability [4] 7.71% | viability [5] 10.3%

O=C(NCc1ccco1)Nc1ccc(Br)cc1
inactive: growth inhibition [1] 3.96% | growth inhibition [2] 5.27% | viability increase [3] -2.7% | viability [4] 95.7% | viability [5] 97.7% | inhibition [6] 1.09% | RAM network inhibition [7] 5.07%

Cc1ccc(-c2noc(CN(C(=O)c3cccc(Br)c3)C(C)C)n2)cc1
inactive: growth inhibition [1] 0.485% | growth inhibition [2] -2.63% | viability increase [3] 1.98% | viability [4] 92.5% | viability [5] 85.3% | inhibition [6] 2.58% | RAM network inhibition [7] 10%

Cc1ccc(CNC(=O)CCS(=O)(=O)c2cccc3nsnc23)cc1
inactive: growth inhibition [1] -2.81% | growth inhibition [2] -1.48% | viability increase [3] -1.57% | viability [4] 103% | viability [5] 104% | inhibition [6] 1.64% | RAM network inhibition [7] 6.91%

N#Cc1cnn(CC2CCCCC2)c1N
inactive: growth inhibition [1] -15.6% | growth inhibition [2] -8.75% | viability increase [3] -0.89% | viability [4] 89.4% | viability [5] 93.2% | inhibition [6] 1.57% | RAM network inhibition [7] 3.68%

O=C(NCCN1CCOCC1)c1ccc(CS(=O)(=O)c2ccc(Br)cc2)o1
inactive: growth inhibition [1] 0.315% | growth inhibition [2] -7.27% | viability increase [3] -1.79% | viability [4] 99.5% | viability [5] 97.6% | inhibition [6] 1.31% | RAM network inhibition [7] 3.72%

NC(=O)c1cc(N2C(=O)C3CC=CCC3C2=O)ccc1N1CCCCC1 (configuration not stated)
inactive: growth inhibition [1] -21.2% | growth inhibition [2] -3.95% | viability increase [3] 0.16% | viability [4] 93.1% | viability [5] 92.4% | inhibition [6] 1.98% | RAM network inhibition [7] 4.2%

Cc1cc(C(=O)N2CCN(Cc3ccc4c(c3)OCO4)CC2)on1
inactive: growth inhibition [1] -6.71% | growth inhibition [2] -10.4% | viability increase [3] 0.9% | viability [4] 97.2% | viability [5] 105% | inhibition [6] 1.79% | RAM network inhibition [7] 2.8%
